Experimental data collected from several papers.
Target: Mitogen-activated protein kinase 3 (MAPK3, Homo sapiens, UniProt P27361)

Structure (SMILES)	assay	setting	remaining binding [%]
COc1ncc2cc3ccccc3nc2c1C#N	cell-free assay, competition with immobilised ligand	5 µM	93
N#Cc1ccccc1CSc1nnc2c(n1)[nH]c1ccccc12	binding, competition with immobilised ligand	10 µM	89
CN(CCCC(F)(F)F)c1nccc(-c2cnn3ncccc23)n1	binding	1 µM	97
COc1cccc(CNC(=O)c2nc3scc(COCc4ccc(C(=O)O)cc4)c3c(=O)[nH]2)c1	cell-free assay, competition with immobilised ligand	1 µM	100
O=C(c1ccc(Nc2ncc(Cl)c(-c3ccc(Cl)s3)n2)cc1)N1CCC(N2CCCC2)CC1	binding, competition with immobilised ligand	1 µM	98
COc1cnc(Nc2cccc(S(N)(=O)=O)c2)nc1N1CCN(c2ccccc2)C(=O)C1	binding, competition with immobilised ligand	1 µM	100
N[C@H]1CCN(c2nccc(-c3cnn4ncccc34)n2)C1	binding	1 µM	91
Cc1c(NC(=O)c2cc(C(N)=O)nc3cc(F)ccc23)c(C(F)(F)F)nn1Cc1ccc(C(C)(C)C)cc1	cell-free assay, competition with immobilised ligand	1 µM	100
CN(C)c1nccc(-c2cnc3ncccn23)n1	binding	1 µM	100
CC(=O)C1=C(C)N(c2cccc(C(F)(F)F)c2)C(=O)N[C@@H]1c1ccc(C#N)nc1	cell-free assay, competition with immobilised ligand	1 µM	97.1
Cc1cnn2ncc(-c3ccnc(N(C)C)n3)c2c1	binding	1 µM	100
COc1cc(-c2cn(C3CCc4ccccc4N(CC(F)(F)F)C3=O)nn2)ccc1-n1ccc(C)n1 (centres unmarked)	cell-free assay, competition with immobilised ligand	1 µM	100
CN(C)c1nccc(-c2cnn3ncccc23)n1	binding	1 µM	100
O=C(NCCCN1CCOCC1)c1ccc(Nc2ncc(Cl)c(-c3ccc(Cl)s3)n2)cc1	binding, competition with immobilised ligand	1 µM	100
Nc1ncc2c(n1)-c1c([nH]c3ccc(C#CC4CC4)cc13)CCCC2	binding, competition with immobilised ligand	1 µM	100
C[C@@H]1CCN(c2nccc(-c3cnn4ncccc34)n2)C1	binding	1 µM	83
O=C(Nc1cccnn1)N1CC(C/C=C/c2cncc(Oc3ccc(C(F)(F)F)cn3)n2)C1	cell-free assay, competition with immobilised ligand	1 µM	99
O=C(c1ccc(Nc2nccc(-c3cc4ccccc4s3)n2)cc1)N1CCC(N2CCCC2)CC1	binding, competition with immobilised ligand	1 µM	100
C[C@H](c1cccc(C#N)c1)n1cc(Cl)cc(C(N)=O)c1=N	cell-free assay, competition with immobilised ligand	1 µM	97
O=C(Nc1c[nH]nc1C(=O)NC1CCNCC1)c1cc(F)cc(F)c1	binding, competition with immobilised ligand	1 µM	100
CCN1CCN(Cc2ccc(C(=O)Nc3ccc(C)c(Oc4ccc5c(c4)CC(=O)N5)c3)cc2C(F)(F)F)CC1	binding, competition with immobilised ligand	1 µM	100
N#Cc1ccc(Nc2ccc3[nH]c(=O)[nH]c3c2)c(Cl)c1	cell-free assay, competition with immobilised ligand	1 µM	95
FC(F)(F)Oc1cccc(-c2cnc3ccc(-c4ccncc4)nn23)c1	cell-free assay, competition with immobilised ligand	5 µM	88
C[C@@H]1CN(c2ccc3ncc(-c4ccc5[nH]nc(C6CC6)c5c4)n3n2)C[C@H](C)O1	binding, competition with immobilised ligand	0.5 µM	100
CN([C@@H]1CCc2c(CC(=O)O)c3cc(S(C)(=O)=O)ccc3n2C1)S(=O)(=O)c1ccc(F)cc1	cell-free assay, competition with immobilised ligand	1 µM	92
F[C@@H]1CCN(c2nccc(-c3cnn4ncccc34)n2)C1	binding	1 µM	85
